According to ChEMBL document CHEMBL4428023, “1,4-Dihydropyridines Active on the SIRT1/AMPK Pathway Ameliorate Skin Repair and Mitochondrial Function and Exhibit Inhibition of Proliferation in Cancer Cells” (J Med Chem, 2016):
Activity calls are given as the source filed them. The rule behind the calls is not given here.

Assays:
[1] = target: 3',5'-cyclic-AMP phosphodiesterase 4D (Homo sapiens) (UniProt Q08499); experiment: Inhibition of recombinant human PDE4D assessed as phosphate release using cAMP as substrate at 50 uM after 60 mins by malachite green assay
How it was run: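 Recombinant human PDE4D (20 mU) in 10 mM Tris-HCl pH 7.4 with cAMP substrate. Compounds at 50 µM in DMSO; rolipram 10 µM as positive control. Incubated 60 min at 37 °C, then phosphate release measured by malachite green absorbance at 620 nm. Mean of three determinations.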

HaCaT [2] = experiment: Activation of AMPK/SIRT1 in human HaCaT cells assessed as nitric oxide production at 1 uM incubated for 1 hr by DAF-2D staining-based fluorescence assay; assay type: cell-based
How it was run: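 HaCaT keratinocytes grown in DMEM with 10% FBS and antibiotics. Cells treated 1 h (single-point 1 µM; dose-response at 5, 25, 50 µM). 5 µM DAF-2D added to complete medium. Cells then washed in PBS, trypsinized and analysed by flow cytometry for DAF fluorescence (ex 485/em 538 nm). Read-out is % DAF-positive cells relative to DMSO control.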

HaCaT [3] = experiment: Activation of AMPK/SIRT1 in human HaCaT cells assessed as nitric oxide production at 10 uM incubated for 1 hr in presence of EX-527 by DAF-2D staining-based fluorescence assay; assay type: cell-based
How it was run: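 HaCaT cells in DMEM with 10% FBS. DHP (10 µM) given for 1 h alone or together with 10 µM AMPK inhibitor compound C or 10 µM SIRT1 inhibitor EX-527. Intracellular NO read by flow cytometry after loading with 5 µM DAF-2D in medium (ex 485/em 538 nm). Expressed as % DAF-positive cells versus DMSO.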

[4] = target: T1, NAD-dependent protein deacetylase sirtuin-1 (Homo sapiens) (UniProt Q96EB6); experiment: Activation of SIRT1 in human HaCaT cells assessed as H4K16 deacetylation at 1 uM after 1 hr by Western blotting method; assay type: cell-based
T1 sequence (whole entry): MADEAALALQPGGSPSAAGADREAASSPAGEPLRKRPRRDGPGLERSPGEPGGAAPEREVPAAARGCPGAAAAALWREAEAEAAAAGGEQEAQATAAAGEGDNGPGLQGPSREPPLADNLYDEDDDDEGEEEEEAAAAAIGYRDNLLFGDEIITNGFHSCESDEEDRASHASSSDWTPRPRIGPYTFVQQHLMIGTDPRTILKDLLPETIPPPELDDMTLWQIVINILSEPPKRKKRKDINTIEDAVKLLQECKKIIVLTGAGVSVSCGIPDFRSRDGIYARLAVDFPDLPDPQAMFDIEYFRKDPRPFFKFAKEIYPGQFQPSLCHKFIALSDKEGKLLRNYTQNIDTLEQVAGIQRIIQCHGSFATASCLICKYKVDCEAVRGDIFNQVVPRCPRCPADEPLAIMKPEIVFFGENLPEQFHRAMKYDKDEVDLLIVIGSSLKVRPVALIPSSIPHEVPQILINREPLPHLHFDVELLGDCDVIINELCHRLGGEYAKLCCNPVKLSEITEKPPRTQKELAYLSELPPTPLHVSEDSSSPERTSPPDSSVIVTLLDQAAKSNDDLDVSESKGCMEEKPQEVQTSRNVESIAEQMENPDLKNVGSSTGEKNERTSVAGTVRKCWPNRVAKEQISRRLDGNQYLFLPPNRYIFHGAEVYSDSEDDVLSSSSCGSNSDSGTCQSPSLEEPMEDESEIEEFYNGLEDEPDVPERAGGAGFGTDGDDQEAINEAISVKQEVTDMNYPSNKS
How it was run: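 HaCaT cells treated 1 h at 1 µM, DMSO as solvent control. Cells lysed in Laemmli buffer and immunoblotted for acetyl-H4K16 (1:1000), with total histone H4 as loading control. Bands quantified by densitometry. At least three independent experiments.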

Mus musculus = experiment: Wound healing activity in CD1 mouse assessed as decrease in epithelial gap at 1 uM administered topically on wound everyday for 14 days by biopsy punch assay; assay type: functional, organism-based
How it was run: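 Male CD1 mice, 8 weeks old, anaesthetized i.p. with medetomidine 1 mg/kg plus ketamine 75 mg/kg, then biopsy-punch wounded. Compound (1 µM) in 20 µL saline applied directly to the wound daily for 14 days; solvent-treated group as control. Epithelial gap and % wound closure followed over time.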

C2C12 [5] = experiment: Activation of AMPK/SIRT1 in mouse C2C12 cells assessed as increase in mitochondrial density at 30 uM after 16 hrs by Mitotracker Green staining-based confocal microscopy; assay type: cell-based
How it was run: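 Murine C2C12 myoblasts plated on coverslips and grown overnight at 37 °C, 5% CO2. Then switched to serum-free HBSS, pH 7.4, and treated 16 h at 30 µM, alone or with 5 µM compound C or EX-527. Mitotracker Green (200 nM final) added for the last 30 min. Cells fixed in 4% paraformaldehyde, permeabilized and imaged by confocal microscopy, with settings fixed on untreated cells. Plate fluorescence also quantified.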

C2C12 [6] = experiment: Activation of AMPK/SIRT1 in mouse C2C12 cells assessed as increase in mitochondrial density at 30 uM after 16 hrs by Mitotracker Green staining-based confocal microscopy in presence of compound C; assay type: cell-based
How it was run: (§1)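 C2C12 myoblasts plated overnight, then in serum-free HBSS pH 7.4 and treated 16 h at 30 µM, alone or with 5 µM inhibitor (EX-527 or compound C). Mitotracker Green at 200 nM final was added for the last 30 min. Cells were fixed in 4% paraformaldehyde, permeabilized with Triton X-100 and imaged by confocal microscopy with fixed settings. Alternatively, mitochondrial fluorescence was quantified in plates.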

C2C12 [7] = experiment: Activation of AMPK/SIRT1 in mouse C2C12 cells assessed as increase in mitochondrial density at 30 uM after 16 hrs by Mitotracker Green staining-based confocal microscopy in presence of EX-527; assay type: cell-based; how it was run: as §1
Cavia porcellus = species: Cavia porcellus; experiment: Antagonist activity at calcium channel in guinea pig smooth muscle assessed as inhibition of calcium-induced contraction in K+-depolarized aortic strips at 50 uM
How it was run: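 Guinea-pig isolated aortic strips depolarized with 80 mM K+; read-out is percent inhibition of calcium-induced contraction.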

M14 = experiment: Antiproliferative activity against human M14 cells assessed as cell viability after 72 hrs by MTT assay; assay type: functional, cell-based; conditions: M14, 72 h
How it was run: (§2)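 Cells grown in RPMI with 10% fetal calf serum and penicillin, seeded in sextuplicate at 3 × 10^3 cells/well. After 24 h, cells were exposed 72 h to 5–200 µM. Viability was measured by MTT and expressed as treated/untreated × 100. IC50 was calculated from three independent experiments, reported as mean ± SD.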

NCI-H1299 = experiment: Antiproliferative activity against human NCI-H1299 cells assessed as cell viability after 72 hrs by MTT assay; assay type: functional, cell-based; conditions: NCI-H1299, 72 h; how it was run: as §2
HT-29 = experiment: Antiproliferative activity against human HT-29 cells assessed as cell viability after 72 hrs by MTT assay; assay type: functional, cell-based; conditions: HT-29, 72 h; how it was run: as §2
LoVo = experiment: Antiproliferative activity against human LoVo cells assessed as cell viability after 72 hrs by MTT assay; assay type: functional, cell-based; how it was run: as §2
Caov-3 cell line = experiment: Antiproliferative activity against human Caov3 cells assessed as cell viability after 72 hrs by MTT assay; assay type: functional, cell-based; conditions: Caov-3, 72 h; how it was run: as §2
HEY = experiment: Antiproliferative activity against human HEY cells assessed as cell viability after 72 hrs by MTT assay; assay type: functional, cell-based; how it was run: as §2

3',5'-cyclic-AMP phosphodiesterase 4D (Homo sapiens), sequence (Q08499 whole entry): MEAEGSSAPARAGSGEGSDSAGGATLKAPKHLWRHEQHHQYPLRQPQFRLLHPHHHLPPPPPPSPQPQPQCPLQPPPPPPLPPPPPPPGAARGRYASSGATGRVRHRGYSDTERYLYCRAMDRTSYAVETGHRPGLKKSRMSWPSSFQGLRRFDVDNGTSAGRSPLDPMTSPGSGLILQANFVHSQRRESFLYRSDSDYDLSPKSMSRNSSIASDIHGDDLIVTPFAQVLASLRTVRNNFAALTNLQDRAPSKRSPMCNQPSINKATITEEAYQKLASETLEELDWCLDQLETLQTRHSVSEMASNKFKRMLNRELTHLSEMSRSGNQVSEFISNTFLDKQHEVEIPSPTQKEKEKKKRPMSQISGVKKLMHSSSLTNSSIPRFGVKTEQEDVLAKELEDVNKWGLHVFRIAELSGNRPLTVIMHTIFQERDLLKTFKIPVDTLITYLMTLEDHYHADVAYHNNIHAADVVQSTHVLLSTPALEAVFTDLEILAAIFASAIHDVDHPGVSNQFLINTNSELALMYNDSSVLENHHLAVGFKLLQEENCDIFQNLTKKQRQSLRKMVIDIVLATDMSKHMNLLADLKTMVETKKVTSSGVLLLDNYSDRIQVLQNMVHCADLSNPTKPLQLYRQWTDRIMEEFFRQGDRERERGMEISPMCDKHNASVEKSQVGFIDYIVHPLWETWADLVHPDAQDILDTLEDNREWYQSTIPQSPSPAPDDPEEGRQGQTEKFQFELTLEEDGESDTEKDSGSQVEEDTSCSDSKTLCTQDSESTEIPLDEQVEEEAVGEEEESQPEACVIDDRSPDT

For `CCOC(=O)C1=CN(C(=O)c2ccccc2)C=C(C(=O)OCC)C1c1ccccc1`, the inhibition [1] was “inactive”, the Activity (HaCaT [2]) was “Active” and the Activity (HaCaT [3]) was “inactive”. The Activity [4] was “Active”, the Activity (Mus musculus) was “Active” and the Activity (C2C12 [5]) was “Active”. For the same compound, the Activity (C2C12 [6]) was “inactive”, the Activity (C2C12 [7]) was “inactive” and the inhibition (Cavia porcellus) was 12%. The IC50 (M14) was 153 µM, the IC50 (NCI-H1299) was 125 µM and the IC50 (HT-29) was 80 µM. The IC50 (LoVo) was 22 µM, the IC50 (Caov-3 cell line) was > 200 µM and the IC50 (HEY) was 143 µM.
